Bioassay records: PubChem BioAssay, Johns Hopkins Ion Channel Center
A selection: hits, their analogues and other compounds. The true share with any hit is near 2.3%.
TRPC6 activator: mouse TRPC6 channel activators, primary screen, cell-based, HEK293, membrane potential dye. hit rate 0.13% among 310,000. HEK293-TRPC6 membrane potential dye fluorescence; active compounds read high. Short transient receptor potential channel 6 (Mus musculus), Q61143. AID 2550, 2010. B-score at 10 µM;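 active = B-score of the integrated fluorescence ratio above library mean plus 3 SD, and starting fluorescence ratio within library mean plus 5 SD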;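 also: higher score means more depolarization so channel activation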
TRPC4 agonist: activators of mouse TRPC4 channel, primary screen, Fluo4 calcium, HEK293 TRPC4beta/mu-opioid cells; Fluo4 calcium fluorescence; active compounds read high; hit rate 0.49% among 310,000; B-score at 10 µM; Short transient receptor potential channel 4 (Mus musculus), Q9QUQ5;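 active = B-score above 5 SD of library B-scores, and initial fluorescence ratio not above library mean plus 5 SD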;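 also: positive B-score marks a calcium rise read as TRPC4 activation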
Target sequence (Q9QUQ5 whole entry, looked up): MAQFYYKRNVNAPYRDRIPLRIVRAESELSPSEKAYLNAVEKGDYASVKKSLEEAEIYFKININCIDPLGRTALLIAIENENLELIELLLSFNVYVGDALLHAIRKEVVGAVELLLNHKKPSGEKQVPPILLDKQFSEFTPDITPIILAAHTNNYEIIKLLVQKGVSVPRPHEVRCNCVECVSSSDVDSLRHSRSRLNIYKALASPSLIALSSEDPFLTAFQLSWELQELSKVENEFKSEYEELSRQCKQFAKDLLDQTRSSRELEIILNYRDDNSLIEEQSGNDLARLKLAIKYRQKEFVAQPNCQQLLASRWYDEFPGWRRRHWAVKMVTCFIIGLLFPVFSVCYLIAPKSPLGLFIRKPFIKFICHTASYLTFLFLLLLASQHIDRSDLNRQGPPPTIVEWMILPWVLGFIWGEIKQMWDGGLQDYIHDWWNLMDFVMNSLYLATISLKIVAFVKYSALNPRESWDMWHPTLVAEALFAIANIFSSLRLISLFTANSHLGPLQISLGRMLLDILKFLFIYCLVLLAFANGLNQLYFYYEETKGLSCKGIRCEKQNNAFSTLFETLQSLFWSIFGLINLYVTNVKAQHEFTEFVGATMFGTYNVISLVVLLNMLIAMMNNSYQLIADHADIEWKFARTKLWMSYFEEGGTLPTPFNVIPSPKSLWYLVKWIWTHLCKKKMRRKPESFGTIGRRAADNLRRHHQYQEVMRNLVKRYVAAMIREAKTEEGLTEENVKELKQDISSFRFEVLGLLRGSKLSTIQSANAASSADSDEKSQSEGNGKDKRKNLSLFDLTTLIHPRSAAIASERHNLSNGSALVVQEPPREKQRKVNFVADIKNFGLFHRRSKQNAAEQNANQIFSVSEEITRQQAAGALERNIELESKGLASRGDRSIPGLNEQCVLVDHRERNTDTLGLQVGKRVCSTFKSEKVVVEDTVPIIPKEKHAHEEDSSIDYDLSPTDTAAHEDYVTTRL
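Assay system: HEK293 cells stably co-expressing mouse TRPC4beta and mu-opioid receptor / Timing: Fluo4 dye loading 45 min at room temperature, 110 s recording / Signal: Fluo4 calcium-sensitive dye fluorescence, kinetic, 1 Hz baseline / Read-out: integrated baseline-normalised fluorescence ratio, converted to per-well B score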
TRPC6 inhibitor: mouse TRPC6 channel inhibitors, primary screen, cell-based, HEK293, membrane potential dye; ACh-evoked depolarization; active compounds read low; B-score at 10 µM; AID 2553, 2010; hit rate 1.1% among 310,000; Short transient receptor potential channel 6 (Mus musculus), Q61143;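 active = B-score under library mean minus 3 SD, initial fluorescence not abnormally high, positive integrated signal ratio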;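 also: B-score derived from integrated fluorescence ratio over the kinetic read; more negative B-score means stronger inhibition of depolarization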
TRPC4 block: inhibitors of mouse TRPC4 channel, primary screen, Fluo4 calcium, HEK293 TRPC4beta/mu-opioid cells; DAMGO-evoked Fluo4 calcium flux; active compounds read low; B-score at 10 µM; hit rate 0.39% among 300,000;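 active = B-score over 3 SD under the library average, no early fluorescence shift, positive overall ratio signal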
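Material: HEK293 cells with stable TRPC4beta plus mu-opioid receptor expression / Probe or stimulus: DAMGO in two steps, submaximal then maximal / Compound: single concentration per test compound / Technique: kinetic Fluo4 fluorescence imaging of calcium influx / Read-out: per-well B score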
TRPC4 PAM: positive allosteric modulators of TRPC4, primary screen, cell-based, mouse TRPC4beta, HEK293 mu-opioid, Fluo-4 calcium; DAMGO EC20, Fluo-4 Ca2+ flux; active compounds read high; hit rate 0.42% among 310,000; B-score at 10 µM; Short transient receptor potential channel 4 (Mus musculus), Q9QUQ5; AID 2227, 2009;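 active = B-score of calcium response area above 5 SD of library B-scores, with initial fluorescence ratio within 5 SD of library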
TRPC4 sel inh 2: second selectivity test of TRPC6 inhibitors: effect on mouse TRPC4 | hit rate 42% among 920 | HEK293 TRPC4/MOR, membrane potential dye fluorescence; channel activated by saturating DAMGO dose | shares compounds with TRPC6 inhibitor | AID 2776 | inhibition, % at 10 µM;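 active = compounds whose fluorescence signal differed from control wells by over 3 SD, either direction, in both duplicate plates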
TRPC4 spec: mouse TRPC4 modulation by TRPC6 hits, confirmation, selectivity assay for TRPC6 inhibitor project, cell-based, HEK293 TRPC4/mu-opioid, membrane potential dye | shares compounds with TRPC6 inhibitor | membrane potential fluorescence | activity change, negative = inhibition, % at 10 µM | hit rate 61% among 920;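 active = rise or fall in signal beyond 3 SD of buffer-only wells in both replicate plates, either sign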;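 also: integrated kinetic ratio of fluorescence range over baseline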
HEK293 MPD ctr 2-1: nonspecific membrane potential effects, parental HEK293, confirmation, counter-screen for TRPC6 inhibitor project, cell-based, second counter screen; hit rate 31% among 920; shares compounds with TRPC6 inhibitor; signal change vs control, % at 10 µM; parental HEK293 membrane potential dye fluorescence; maximal acetylcholine challenge after compound addition;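 active = membrane potential signal moving either way by over 3 SD of the maximum-effect control, in both duplicate plates, meaning non-specific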
HEK293 MPD ctr-1: membrane potential modulation in parental HEK293, confirmation, counter-screen for TRPC6 inhibitor project, cell-based. hit rate 60% among 920. AID 2780, 2010. shares compounds with TRPC6 inhibitor. membrane potential signal change, % at 10 µM. parental HEK293 membrane potential dye fluorescence;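 active = membrane potential signal shifting up or down by more than 3 SD of buffer-only wells, on both duplicate plates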
HEK293 MPD ctr-2: parental HEK293 membrane potential modulation, confirmation, counter-screen for TRPC6 modulator project, cell-based; hit rate 51% among 2,400; membrane potential dye fluorescence; membrane potential signal change, % at 10 µM; shares compounds with TRPC6 inhibitor;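 active = membrane potential signal moves up or down beyond 5 SD from buffer-only wells, on both duplicate plates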
HEK293 MPD ctr 2-2: second check of TRPC6 modulator effects in parental HEK293 cells; shares compounds with TRPC6 inhibitor; membrane potential dye fluorescence; after compound, maximal acetylcholine stimulation; inhibition, % at 10 µM; hit rate 14% among 2,400; AID 488926;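 active = membrane potential signal drops by more than 5 SD from the mean control signal, in both duplicate plates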
TRPC4 ctr mod: TRPC4 modulation by TRPC6 hit compounds, confirmation, selectivity assay for TRPC6 modulator project, cell-based, HEK293 TRPC4/mu-opioid, membrane potential dye, mouse. hit rate 69% among 2,400. shares compounds with TRPC6 inhibitor. membrane potential fluorescence. AID 488927, 2010. percent change from control (negative = decrease, positive = increase), % at 10 µM;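 active = membrane potential signal moved up or down beyond 5 SD of buffer control wells, in both duplicate plates, actives on both sides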
TRPC4 ctr inh 2: second selectivity test of TRPC6 modulators against mouse TRPC4; shares compounds with TRPC6 inhibitor; HEK293 TRPC4/mu-opioid, membrane potential dye fluorescence; stimulated with maximal-effect DAMGO; inhibition, % at 10 µM; hit rate 55% among 2,400; AID 488928;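 active = drop in membrane potential signal beyond 5 SD of the control wells in both duplicate plates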;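 also: TRPC4 counter screen for TRPC6 hits run under conditions tuned for TRPC6 not TRPC4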
TRPC6 inh conf: mouse TRPC6 channel inhibitors, confirmation, HEK293 cells, membrane potential dye, duplicate | shares compounds with TRPC6 inhibitor | ACh-evoked depolarization | inhibition, % at 10 µM | hit rate 43% among 3,300 | AID 488960, 2010;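 active = fluorescence ratio falls more than 5 SD below the full-stimulation control mean, in both duplicate runs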;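 also: integrated fluorescence ratio of peak minus minimum over baseline after agonist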
TRPC6 act confirm: mouse TRPC6 channel activators, confirmation, HEK293 cells, membrane potential dye, duplicate. shares compounds with TRPC6 inhibitor. HEK293-TRPC6 membrane potential dye fluorescence, FDSS. activation, % at 10 µM. hit rate 11% among 2,800;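 active = ratio signal rise beyond 5 SD above unstimulated control wells' mean, seen in both duplicate runs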
Each line names hits and unclear results; the compound was inactive in the other large screens (follow-up assays come after a bar, where shown).

CCN(CC)CCn1c2ccccc2c2cnc(N=CN(C)C)c(C#N)c21	TRPC6 inhibitor -7.2 | TRPC4 sel inh 2 50% | TRPC4 spec -20% | HEK293 MPD ctr 2-1 inactive | HEK293 MPD ctr-1 -166% | TRPC6 inh conf inactive | TRPC6 act confirm inactive
CCOc1ccc2c(C)nc(NC3=NC(C)(C)C=C(C)N3)nc2c1	TRPC6 inhibitor -5.13, TRPC4 block -9 | HEK293 MPD ctr-2 inactive | HEK293 MPD ctr 2-2 inactive | TRPC4 ctr mod inactive | TRPC4 ctr inh 2 inactive | TRPC6 inh conf inactive | TRPC6 act confirm inactive
CC(=O)N1CC(C)Oc2ccc(S(=O)(=O)NC(CC(=O)O)c3cc(C)ccc3C)cc21 (centres undefined)	none
O=C(CN1CCN(c2ccccc2F)CC1)NC(=O)NCc1ccccc1	TRPC6 inhibitor -5.1 | HEK293 MPD ctr-2 inactive | HEK293 MPD ctr 2-2 inactive | TRPC4 ctr mod inactive | TRPC4 ctr inh 2 inactive | TRPC6 inh conf inactive | TRPC6 act confirm inactive
Nc1cccc2nc3ccccc3cc12	TRPC6 inhibitor -7.2 | TRPC4 sel inh 2 23% | TRPC4 spec -36% | HEK293 MPD ctr 2-1 18% | HEK293 MPD ctr-1 -413% | TRPC6 inh conf 83% | TRPC6 act confirm inactive
Cc1nnsc1C(=O)N/N=C/c1ccc2ccccc2c1O	TRPC6 inhibitor -7.6 | TRPC4 sel inh 2 inactive | TRPC4 spec 27% | HEK293 MPD ctr 2-1 -47% | HEK293 MPD ctr-1 19% | TRPC6 inh conf inactive
CC1CCCN(CCCNC(=O)c2ccc3c(c2)N(Cc2ccc(F)cc2)C(=O)c2ccccc2S3=O)C1 (centres undefined)	TRPC4 agonist 55, TRPC6 inhibitor -5.06 | HEK293 MPD ctr-2 inactive | HEK293 MPD ctr 2-2 inactive | TRPC4 ctr mod inactive | TRPC4 ctr inh 2 77.0% | TRPC6 inh conf 57.0% | TRPC6 act confirm inactive
COC(=O)C1(CCSC)NC(c2ccc(O)c(OC)c2)C2C(=O)N(c3ccc(C)cc3)C(=O)C21 (centres undefined)	none
O=C(Cc1ccccc1)NC(NC(=O)Cc1ccccc1)c1cccc([N+](=O)[O-])c1	none
COc1ccc(-c2[nH]c3ccccc3c2SCCN)cc1	TRPC6 inhibitor -8.7 | TRPC4 sel inh 2 45% | TRPC4 spec -16% | HEK293 MPD ctr 2-1 inactive | HEK293 MPD ctr-1 -262% | TRPC6 inh conf 74% | TRPC6 act confirm inactive
O=C(NC1CC2CCCC(C1)N2C(=O)Nc1ccccc1)C1CC1 (centres undefined)	none
COc1cccc(C2=NN(S(C)(=O)=O)C(c3cccs3)C2)c1 (centres undefined)	none (no result: TRPC4 block)
CCCCCCN1C=CC(=C/C=C(\C#N)C(=O)OCC)C=C1	TRPC6 activator 78, TRPC4 agonist 61, TRPC6 inhibitor -9.6 | HEK293 MPD ctr-2 active | HEK293 MPD ctr 2-2 87% | TRPC4 ctr mod 250% | TRPC4 ctr inh 2 inactive | TRPC6 inh conf inactive | TRPC6 act confirm 566%
O=C(Cn1[nH]c(=O)c2ccccc2c1=O)OCC(=O)N1CCc2ccccc2C1	TRPC6 inhibitor -7.3 | TRPC4 sel inh 2 inactive | TRPC4 spec 7.2% | HEK293 MPD ctr 2-1 inactive | HEK293 MPD ctr-1 4.2% | TRPC6 inh conf inactive
CCOC(=O)N1CCN(C(=O)c2oc3ccc(S(=O)(=O)N(CC)CC)cc3c2C)CC1	none
COc1cccc(NS(=O)(=O)c2ccc3[nH]cc(C(=O)NCCN4CCOCC4)c(=O)c3c2)c1	none (no result: TRPC4 block)
CC(=O)NC(CC(=O)Nc1nc(C)cs1)c1ccccc1 (centres undefined)	none
CCOC(=O)C1=NN(C(=O)c2ccccc2)C(O)(c2ccc(C)cc2)C1 (centres undefined)	none
CC(C)(C)c1ccc(-c2nc(NCc3cccnc3)c3ccccc3n2)cc1	TRPC6 inhibitor -6.8 | HEK293 MPD ctr-2 inactive | HEK293 MPD ctr 2-2 inactive | TRPC4 ctr mod inactive | TRPC4 ctr inh 2 inactive | TRPC6 inh conf inactive | TRPC6 act confirm inactive
CCOc1ccc(S(=O)(=O)Nc2cccc(Cl)c2)cc1	none
CCOC(=O)CCCCCNC(=O)c1ccc(F)cc1F	none
CCc1nc(Nc2ccncc2)c2oc3ccccc3c2n1	TRPC6 inhibitor -5.7 | HEK293 MPD ctr-2 inactive | HEK293 MPD ctr 2-2 76% | TRPC4 ctr mod -8.0% | TRPC4 ctr inh 2 inactive | TRPC6 inh conf inactive | TRPC6 act confirm inactive
CCCCn1c(=N)n(CC(O)COc2cccc(C)c2)c2ccccc21 (centres undefined)	TRPC6 inhibitor -6.7 | TRPC4 sel inh 2 38% | TRPC4 spec 40% | HEK293 MPD ctr 2-1 270% | HEK293 MPD ctr-1 23% | TRPC6 inh conf inactive
COc1ccc(C(C(=O)NC2CCCC2)N(C(=O)c2csnn2)C2CC2)cc1 (centres undefined)	none
